Like-named read-outs stand apart in the source and are kept apart here.
Columns and labels:
[1] = PK and biodistribution in rats after IM injection; format: in vivo, Sprague-Dawley rats; conditions: rat
[2] = reported value, no reference given; cited from earlier work
[3] = tested on: human monocyte-derived macrophages (MDMs); assay: Nanoparticle macrophage uptake and retention; format: cell-based; conditions: 100 µM
[4] = tested on: HIV-1ADA; assay: EC50 by HIV-1 RT activity in MDMs; format: cell-based; conditions: HIV-1ADA MOI 0.1, HIV-1 RT activity
In short: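 Human MDMs pretreated 1 hr with 0.01–1000 nM test compound, then exposed to HIV-1ADA at MOI 0.1 for 4 hrs. RT activity measured in collected media. EC50 taken as 50% inhibitory concentration from nonlinear-regression concentration–response fits.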

[5] = format: in vivo, Sprague-Dawley rats; conditions: rat, IM
In short: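 Male Sprague-Dawley rats dosed IM (caudal thigh) at 45, 75 or 100 mg/kg FTC-equivalents. Cells from fresh blood, spleen and lymph nodes isolated, stored in 70% methanol and counted. Triphosphate separated from mono- and diphosphates on QMA cartridges, then dephosphorylated with type XA sweet potato acid phosphatase. Isotope-labelled lamivudine internal standard added after incubation (final 0.5 ng/mL). Mean±SEM, n=3–5.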

[6] = Aqueous solubility; format: physicochemical; conditions: water, 24 hrs, room temperature
In short: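 Excess drug mixed in water 24 hrs at room temperature, spun 20,000× g for 10 mins. Supernatant quantified by reversed-phase UPLC on C18 at 1.0 mL/min. Parent run in 95% 20 mM ammonium acetate/5% ACN, pH 3.9, detected at 272 nm. Prodrug run in 90% methanol/10% water, detected at 280 nm. Peak areas compared with 0.05–50 µg/mL standards in methanol.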

[7] = tested on: human monocyte-derived macrophages (MDMs); assay: MTT cytotoxicity assay in MDMs; format: cell-based; conditions: up to 100 µM, 4 days of exposure
In short: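 Monocytes plated at 80,000 cells/well and differentiated to macrophages. Exposed to 10–400 µM test compound or nanoformulation for 4 days. Washed, then MTT (5 mg/mL) added for 45 mins at 37°C. Formazan dissolved in DMSO and absorbance read at 490 nm. Values normalised to untreated cells; at least three biological replicates.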

[8] = tested on: HIV-1ADA; assay: Antiretroviral efficacy in drug-preloaded MDMs; format: cell-based
In short: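 Human monocytes from HIV- and hepatitis-seronegative donors, elutriated and differentiated to MDMs. Cells exposed to 100 µM test drug or nanoformulation for 8 hrs, PBS-washed, then challenged with HIV-1ADA (MOI 0.1) for 18 hrs at times from 0 hr to 15 days after loading. Cultured 10 more days, medium changed every other day. Day-10 medium RT activity and p24 immunocytochemistry on 4% paraformaldehyde-fixed cells; uninfected and infected controls.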

Substance: 2`-deoxy-5-fluoro-3`thiacytidine [FTC]
- FTC plasma level ([1]; 45 mg/kg FTC-equivalents, day 1): 25 ng/mL
- FTC level in liver ([1]; 45 mg/kg, day 7): 2.6 ng/g
- FTC level in lymph nodes ([1]; 45 mg/kg, day 7): 17 ng/g
- FTC level in spleen ([1]; 45 mg/kg, day 7): 0 ng/g
- FTC plasma level ([1]; 45 mg/kg, day 7): 0 ng/mL
- FTC plasma level ([1]; 75 mg/kg FTC-equivalents, day 1): 34 ng/mL
- FTC level in liver ([1]; 75 mg/kg, day 7): 14 ng/g
- FTC level in lymph nodes ([1]; 75 mg/kg, day 7): 6 ng/g
- FTC level in spleen ([1]; 75 mg/kg, day 7): 1.6 ng/g
- FTC plasma level ([1]; 75 mg/kg, day 7): 3 ng/mL
- FTC plasma level ([1]; 100 mg/kg FTC-equivalents, day 1): 52 ng/mL
- FTC level in liver ([1]; 100 mg/kg, day 7): 0.6 ng/g
- FTC level in lymph nodes ([1]; 100 mg/kg, day 7): 8 ng/g
- FTC level in spleen ([1]; 100 mg/kg, day 7): 6 ng/g
- FTC plasma level ([1]; 100 mg/kg, day 7): 1.4 ng/mL
- FTC plasma levels compared to NMFTC treatment ([1]; 2 hrs): several fold higher
- IC90 [2]: 0.014 µg/mL
- reported 50% inhibitory concentration (IC50) [2]: 0.008 µg/mL
- highest intracellular FTC-TP concentration ([3]; after 8 hrs): 10 pmol/10^6 cells
- intracellular drug levels ([3]; uptake over 24 hrs): minimal detectable intracellular drug levels
- EC50 [4]: 79 nM
- FTC-TP level in PBMCs ([5]; 45 mg/kg, day 1): 100 fmol/10^6 cells
- FTC-TP level in PBMCs ([5]; 45 mg/kg, day 7): 6 fmol/10^6 cells
- FTC-TP level in PBMCs ([5]; 75 mg/kg, day 1): 133 fmol/10^6 cells
- FTC-TP level in PBMCs ([5]; 75 mg/kg, day 7): 7 fmol/10^6 cells
- FTC-TP level in PBMCs ([5]; 100 mg/kg, day 1): 163 fmol/10^6 cells
- FTC-TP level in PBMCs ([5]; 100 mg/kg, day 7): 8 fmol/10^6 cells
- fold higher PBMC FTC-TP levels compared to NMFTC treatment ([5]; 2 hrs): 2–3 fold
- FTC-TP levels in lymph node cells ([5]; day 1, across doses): 4–7 fmol/10^6 cells
- FTC-TP levels in spleen ([5]; day 1, across doses): 6–13 fmol/10^6 cells
- FTC-TP levels in lymph node cells ([5]; day 7, regardless of dose): 1–2 fmol/10^6 cells
- FTC-TP levels in spleen ([5]; day 7, regardless of dose): 2–3 fmol/10^6 cells
- aqueous solubility [6]: 134 mg/mL
- MDM viability (MTT) [7]: did not affect MDM viability
- inhibition of viral RT activity ([8]; MDMs preloaded 100 µM 8 hrs, challenge at 24 hrs): 30%
- HIV-1 p24 antigen staining ([8]; by 12 hrs following treatment): HIV-1 p24+ cells were observed
- HIV-1 p24 antigen staining ([8]; by day 1): no effect
- HIV-1 RT activity in pre-exposed MDMs ([8]; challenge beyond day 1): did not have effect

From article PMC6689761 (International Journal of Nanomedicine, 2019)
